Test results: ChEMBL document CHEMBL1134474, “Synthesis and biological evaluation of novel A-ring modified hexacyclic camptothecin analogues” (J Med Chem, 2001)

Legend:
[1] = target: Acetylcholinesterase (Homo sapiens) (UniProt P22303); assay: Percent inhibition of acetylcholinesterase using ATCh1 as a substrate; parameters: concentration or dose not given beside the values; settings: concentration not given here
How it was run: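 AChE (0.05 unit) with 10 mM DTNB and compound at 2 µM in 0.1 M potassium phosphate pH 8.0, preincubated 15 min at 37 °C. Reaction started with 85 µM acetylthiocholine iodide, 15 min at 37 °C. Absorbance at 412 nm, expressed as percent of colour without compound. Three or more determinations.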

SK-BR-3 = assay: In Vitro cytotoxicity against human breast cancer cell line (SK-BR-3); assay type: functional, cell-based
How it was run: (§1)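 Cells grown in RPMI 1640 with 10% heat-inactivated FBS and penicillin-streptomycin, at 37 °C under 5% CO2. Seeding density set per line from growth curves. Eight concentrations diluted from DMSO stock, 4 days exposure. MTT added for 4 h, formazan dissolved in DMSO, absorbance at 550 nm. […] Three or more determinations.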

MKN-45 = assay: In Vitro cytotoxicity against human stomach cancer cell line (MKN45); assay type: functional, cell-based; how it was run: as §1
DNA topoisomerase 1 = target: T1, DNA topoisomerase 1 (Mus musculus, UniProt Q04750); assay: Average concentration to cause 50% inhibition of topo 1 using the cleavable complex assay
T1 sequence (Q04750 whole entry): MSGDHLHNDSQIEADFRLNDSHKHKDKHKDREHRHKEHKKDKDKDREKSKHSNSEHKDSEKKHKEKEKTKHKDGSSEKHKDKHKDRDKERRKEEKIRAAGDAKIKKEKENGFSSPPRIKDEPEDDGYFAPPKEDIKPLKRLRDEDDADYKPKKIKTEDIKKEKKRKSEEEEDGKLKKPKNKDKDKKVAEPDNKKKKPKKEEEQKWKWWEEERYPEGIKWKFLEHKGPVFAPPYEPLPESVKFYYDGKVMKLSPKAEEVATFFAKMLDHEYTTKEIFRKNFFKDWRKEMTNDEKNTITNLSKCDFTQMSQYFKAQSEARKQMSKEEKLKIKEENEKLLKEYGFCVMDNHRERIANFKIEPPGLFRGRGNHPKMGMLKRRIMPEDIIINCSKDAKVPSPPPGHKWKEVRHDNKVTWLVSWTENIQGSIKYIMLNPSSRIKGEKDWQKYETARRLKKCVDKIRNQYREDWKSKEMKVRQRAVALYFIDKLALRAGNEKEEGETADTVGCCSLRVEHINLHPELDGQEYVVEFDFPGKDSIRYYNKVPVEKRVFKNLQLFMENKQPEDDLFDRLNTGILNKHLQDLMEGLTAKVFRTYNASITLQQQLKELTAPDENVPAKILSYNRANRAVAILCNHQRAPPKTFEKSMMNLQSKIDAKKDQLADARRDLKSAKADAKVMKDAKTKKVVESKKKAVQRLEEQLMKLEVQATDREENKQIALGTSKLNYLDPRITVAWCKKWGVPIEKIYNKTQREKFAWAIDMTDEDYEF

WiDr = assay: In Vitro cytotoxicity against human colon cancer cell line (WiDr); assay type: functional, cell-based; how it was run: as §1
SK-OV-3 = assay: In Vitro cytotoxicity against human ovarian cancer cell line (SK-OV-3); assay type: functional, cell-based; how it was run: as §1
NCI-H128 = assay: In Vitro cytotoxicity against human lung cancer cell line (H128); assay type: functional, cell-based; how it was run: as §1
A549 = assay: In Vitro cytotoxicity against human lung cancer cell line (A549); assay type: functional, cell-based; how it was run: as §1
[2] = Percentage of 50% or greater regression (PR) against WiDr xenografts in nude mice at a dose of 10 umol/kg; assay type: functional, Mus musculus
How it was run: (§2)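 Treatment started about 3 weeks after transplant, at tumor weight 100 to 200 mg. 12 mice per group. Suspended in 0.5% CMC aqueous solution, given i.p. q4d×8 at 10 µmol/kg per injection. Calipers, V = 1/2 × a × b2. Read-outs on day 28: MTW, RTG (MTW28/MTW0), IR = (1 − RTG treated/RTG control) × 100. PR means 50% or greater regression.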

[3] = Antitumor activity against MTW0 WiDr xenografts in nude mice at a dose of 10 umol/kg; assay type: functional, Mus musculus; how it was run: as §2
[4] = Relative tumor growth (RTG), calculated by dividing MTW28 by that on day 0 (MTW0) against WiDr xenografts in nude mice at a dose of 10 umol/kg; assay type: functional, Mus musculus; how it was run: as §2
[5] = Antitumor activity against MTW28 WiDr xenografts in nude mice at a dose of 10 umol/kg; assay type: functional, Mus musculus; how it was run: as §2
[6] = Percentage of complete regression (CR) against WiDr xenografts in nude mice at a dose of 10 umol/kg; assay type: functional, Mus musculus; how it was run: as §2
[7] = Percentage of inhibition rate (IR) against WiDr xenografts in nude mice at a dose of 10 umol/kg; assay type: functional, Mus musculus; how it was run: as §2

Sequence of Acetylcholinesterase (Homo sapiens) (P22303 whole entry): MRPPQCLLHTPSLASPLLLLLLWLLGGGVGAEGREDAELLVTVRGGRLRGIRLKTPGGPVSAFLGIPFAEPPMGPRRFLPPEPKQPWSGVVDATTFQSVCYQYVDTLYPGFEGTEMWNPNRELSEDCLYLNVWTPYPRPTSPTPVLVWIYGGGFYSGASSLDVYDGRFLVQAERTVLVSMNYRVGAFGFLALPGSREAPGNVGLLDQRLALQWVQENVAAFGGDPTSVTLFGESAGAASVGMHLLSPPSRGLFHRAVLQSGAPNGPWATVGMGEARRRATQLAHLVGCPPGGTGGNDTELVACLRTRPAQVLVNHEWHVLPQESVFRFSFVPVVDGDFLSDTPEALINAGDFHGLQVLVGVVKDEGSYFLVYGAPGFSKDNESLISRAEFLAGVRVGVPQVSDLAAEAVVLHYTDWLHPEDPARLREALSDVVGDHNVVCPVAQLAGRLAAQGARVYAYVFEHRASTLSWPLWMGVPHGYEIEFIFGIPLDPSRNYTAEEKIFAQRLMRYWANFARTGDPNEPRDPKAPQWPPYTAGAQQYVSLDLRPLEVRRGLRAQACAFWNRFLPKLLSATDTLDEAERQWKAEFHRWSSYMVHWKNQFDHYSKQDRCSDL

CC[C@@]1(O)C(=O)OCc2c1cc1n(c2=O)Cc2cc3c4c(ccc3nc2-1)OCCN4CCN
inhibition [1]: 17%
IC50 (SK-BR-3): 0.417 µM
IC50 (MKN-45): 0.536 µM
IC50 (DNA topoisomerase 1): 133 µM
IC50 (WiDr): 0.415 µM
IC50 (SK-OV-3): 0.533 µM
IC50 (NCI-H128): 0.174 µM
IC50 (A549): 0.507 µM

CC[C@@]1(O)C(=O)OCc2c1cc1n(c2=O)Cc2cc3c(CN(C)C)c(O)ccc3nc2-1 [TOPOTECAN]
inhibition [1]: 20%
IC50 (SK-BR-3): 0.026 µM
IC50 (MKN-45): 0.038 µM
IC50 (WiDr): 0.056 µM
IC50 (SK-OV-3): 0.048 µM
IC50 (NCI-H128): 0.031 µM
IC50 (A549): 0.054 µM

CCc1c2c(nc3ccc4c(c13)N(C)CCO4)-c1cc3c(c(=O)n1C2)COC(=O)[C@]3(O)CC
inhibition [1]: 19%
IC50 (SK-BR-3): 0.107 µM
IC50 (MKN-45): 0.152 µM
IC50 (DNA topoisomerase 1): 1600 µM
IC50 (WiDr): 0.135 µM
IC50 (SK-OV-3): 0.142 µM
IC50 (NCI-H128): 0.076 µM
IC50 (A549): 0.085 µM

CC[C@@]1(O)C(=O)OCc2c1cc1n(c2=O)Cc2cc3c4c(cc(CN5CCOCC5)c3nc2-1)OCCN4
IC50 (MKN-45): 15.4 µM
IC50 (WiDr): 5.34 µM
IC50 (SK-OV-3): 10.6 µM
IC50 (NCI-H128): 7.44 µM
IC50 (A549): 9.59 µM

CC[C@@]1(O)C(=O)OCc2c1cc1n(c2=O)Cc2cc3c4c(ccc3nc2-1)OCCN4CC#N
inhibition [1]: 20%
IC50 (SK-BR-3): 0.017 µM
IC50 (MKN-45): 0.04 µM
IC50 (DNA topoisomerase 1): 16 µM
IC50 (WiDr): 0.03 µM
IC50 (SK-OV-3): 0.032 µM
IC50 (NCI-H128): 0.014 µM
IC50 (A549): 0.037 µM

CC[C@@]1(O)C(=O)OCc2c1cc1n(c2=O)Cc2cc3ccccc3nc2-1 [CAMPTOTHECIN]
inhibition [1]: 23%
IC50 (SK-BR-3): 0.02 µM
IC50 (MKN-45): 0.017 µM
IC50 (DNA topoisomerase 1): 40 µM
IC50 (WiDr): 0.017 µM
IC50 (SK-OV-3): 0.02 µM
IC50 (NCI-H128): 0.018 µM
IC50 (A549): 0.014 µM

CC[C@@]1(O)C(=O)OCc2c1cc1n(c2=O)Cc2cc3c4c(cc(CN(C)C)c3nc2-1)OCCN4
IC50 (MKN-45): 9.57 µM
IC50 (WiDr): 3.19 µM
IC50 (SK-OV-3): 8.63 µM
IC50 (NCI-H128): 8.5 µM
IC50 (A549): 8.07 µM

CCc1c2c(nc3ccc4c(c13)NCCO4)-c1cc3c(c(=O)n1C2)COC(=O)[C@]3(O)CC
inhibition [1]: 12%
IC50 (SK-BR-3): 0.013 µM
PR [2]: 25%
IC50 (MKN-45): 0.02 µM
Activity [3]: 176 mg
RTG [4]: 0.12
IC50 (DNA topoisomerase 1): 5 µM
Activity [5]: 21 mg
CR [6]: 75%
IR [7]: 98.6%
IC50 (WiDr): 0.016 µM
IC50 (SK-OV-3): 0.014 µM
IC50 (NCI-H128): 0.007 µM
IC50 (A549): 0.014 µM

CC[C@@]1(O)C(=O)OCc2c1cc1n(c2=O)Cc2cc3c4c(ccc3nc2-1)OCCN4C
inhibition [1]: 14%
IC50 (SK-BR-3): 0.025 µM
IC50 (MKN-45): 0.019 µM
IC50 (DNA topoisomerase 1): 21 µM
IC50 (WiDr): 0.023 µM
IC50 (SK-OV-3): 0.026 µM
IC50 (NCI-H128): 0.01 µM
IC50 (A549): 0.021 µM

CCN1CCOc2ccc3nc4c(cc3c21)Cn1c-4cc2c(c1=O)COC(=O)[C@]2(O)CC
inhibition [1]: 9%
IC50 (SK-BR-3): 0.016 µM
IC50 (MKN-45): 0.019 µM
IC50 (DNA topoisomerase 1): 12 µM
IC50 (WiDr): 0.021 µM
IC50 (SK-OV-3): 0.019 µM
IC50 (NCI-H128): 0.013 µM
IC50 (A549): 0.017 µM

CCc1c2c(nc3ccc(O)cc13)-c1cc3c(c(=O)n1C2)COC(=O)[C@]3(O)CC [7-ETHYL-10-HYDROXYCAMPTOTHECIN]
inhibition [1]: 13%
IC50 (SK-BR-3): 0.004 µM
PR [2]: 8%
IC50 (MKN-45): 0.008 µM
Activity [3]: 177 mg
RTG [4]: 0.15
IC50 (DNA topoisomerase 1): 4 µM
Activity [5]: 27 mg
CR [6]: 75%
IR [7]: 98.2%
IC50 (WiDr): 0.014 µM
IC50 (SK-OV-3): 0.011 µM
IC50 (NCI-H128): 0.006 µM
IC50 (A549): 0.016 µM

CC[C@@]1(O)C(=O)OCc2c1cc1n(c2=O)Cc2cc3c4c(ccc3nc2-1)OCCN4
inhibition [1]: 13%
IC50 (SK-BR-3): 0.019 µM
IC50 (MKN-45): 0.02 µM
IC50 (DNA topoisomerase 1): 41 µM
IC50 (WiDr): 0.023 µM
IC50 (SK-OV-3): 0.028 µM
IC50 (NCI-H128): 0.013 µM
IC50 (A549): 0.023 µM
